Results on seven compounds are retold here after ChEMBL document CHEMBL1125019 (J Med Chem, 1990).

Structures are written as SMILES.

Experiment [1] addresses D(1A) dopamine receptor (Rattus norvegicus, UniProt P18901). Nature of the experiment: Binding affinity against Dopamine receptor D1 from rat brain corpus striatum membrane. The gist of the method: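 Four to six concentrations of each test agent. IC50 ± SEM obtained by computer-assisted curve fitting; Ki derived from IC50 using the Kd and ligand concentration.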
Experiment [2] deals with D(2) dopamine receptor (Rattus norvegicus, UniProt P61169). Briefly: Binding affinity against Dopamine receptor D2 from rat brain corpus striatum membrane.
D(2) dopamine receptor, sequence (P61169 whole entry): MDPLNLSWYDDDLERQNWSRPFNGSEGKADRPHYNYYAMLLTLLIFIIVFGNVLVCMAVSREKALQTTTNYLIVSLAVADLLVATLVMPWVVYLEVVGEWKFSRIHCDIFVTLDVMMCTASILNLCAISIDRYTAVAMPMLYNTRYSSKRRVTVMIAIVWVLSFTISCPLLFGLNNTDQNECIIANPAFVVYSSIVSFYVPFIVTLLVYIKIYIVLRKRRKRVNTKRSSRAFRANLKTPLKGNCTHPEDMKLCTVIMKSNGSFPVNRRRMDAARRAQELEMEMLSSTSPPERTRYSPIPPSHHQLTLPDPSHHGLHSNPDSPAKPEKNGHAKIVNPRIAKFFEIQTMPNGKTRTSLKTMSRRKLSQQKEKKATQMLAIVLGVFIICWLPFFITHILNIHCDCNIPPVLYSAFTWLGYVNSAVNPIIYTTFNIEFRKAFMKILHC

D(1A) dopamine receptor, sequence (P18901 whole entry): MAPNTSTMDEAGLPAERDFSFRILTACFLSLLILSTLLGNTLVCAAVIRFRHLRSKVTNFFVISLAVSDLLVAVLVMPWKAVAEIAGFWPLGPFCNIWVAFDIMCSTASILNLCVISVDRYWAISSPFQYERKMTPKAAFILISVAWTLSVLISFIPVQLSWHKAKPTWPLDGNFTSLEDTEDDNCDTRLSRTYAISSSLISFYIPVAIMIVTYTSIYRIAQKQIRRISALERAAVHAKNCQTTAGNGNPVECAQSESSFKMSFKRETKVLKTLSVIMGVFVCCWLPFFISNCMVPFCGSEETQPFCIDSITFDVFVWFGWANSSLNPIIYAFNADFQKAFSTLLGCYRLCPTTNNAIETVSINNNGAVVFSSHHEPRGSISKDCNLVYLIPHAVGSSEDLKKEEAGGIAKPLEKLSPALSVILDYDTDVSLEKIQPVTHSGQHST

Regarding `CCCN1CCc2cc(F)cc3c2[C@H]1Cc1ccc(O)c(O)c1-3`, the IC50 was found to be 1300 nM in experiment [1] and 0.071 nM in experiment [2].

Take `CCCN1CCc2cc(F)cc3c2[C@H]1Cc1ccc2c(c1-3)OCO2`: the IC50 is 3100 nM in experiment [1] and 97.6 nM in experiment [2].

In the case of `CCCN1CCc2cc(N)cc3c2[C@H]1Cc1ccc(O)c(O)c1-3`, the IC50 in experiment [1] was greater than 10000 nM; in experiment [2], 5.5 nM.

`CCCN1CCc2cc(N)cc3c2[C@H]1Cc1ccc2c(c1-3)OCO2`: the values for the half-inhibitory concentration (IC50) in experiment [1] and in experiment [2] were greater than 10000 nM and 704 nM, respectively.

Take `CCCN1CCc2cc(O)cc3c2[C@H]1Cc1ccc(O)c(O)c1-3`: the figures for the half-maximal inhibitory concentration (IC50) in experiment [1] and in experiment [2] were 1720 nM and 0.32 nM, respectively.

As to `CCCN1CCc2cc(Br)cc3c2[C@H]1Cc1ccc(O)c(O)c1-3`, the IC50 in experiment [1] turned out to be 970 nM; in experiment [2], 0.89 nM.

`CCCN1CCc2cc(OC)cc3c2[C@H]1Cc1ccc(O)c(O)c1-3`: the figures for the 50% inhibitory concentration (IC50) in experiment [1] and in experiment [2] were 3340 nM and 1.02 nM, respectively.

Broadly, the IC50 is the midpoint of a concentration-inhibition curve.
